From ChEMBL document CHEMBL5715947 (Blood Cancer J, 2011)
Calls of active or inactive are those of the source. The rule behind the calls is not given here.

Legend:
MOLM-13 [1] = experiment: Induction of cell cycle arrest in human MOLM-13 cells harboring FLT3-ITD mutant assessed decrease in cell accumulation at S phase after 24 hrs by Propidium iodide staining based flow cytometric analysis; type: functional
In short: (§1)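 Cells then fixed in ice-cold 70% ethanol, stained with 20 ng/ml propidium iodide, and cell-cycle phases measured by flow cytometry.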

MV4-11 [2] = experiment: Induction of apoptosis in human MV4-11 cells harboring FLT3-ITD mutant assessed early apoptotic cells at […] after 72 hrs by AnnexinV-FITC/Propidium iodide staining based flow cytometric analysis (reference value: 7.34 %); type: functional; conditions: dose 0.15 µM
MOLM-13 [3] = experiment: Antitumor activity against human MOLM-13 cells harboring FLT-3 ITD mutant xenografted in BALB/c nude mouse assessed as tumor growth inhibition at 50 mg/kg, po bid administered daily for 7 days relative to control; type: functional; conditions: MOLM-13, 168 h, time 7 day, read-out: TGI
MV4-11 [4] = experiment: Induction of apoptosis in human MV4-11 cells harboring FLT3-ITD mutant assessed viable cells at […] after 48 hrs by AnnexinV-FITC/Propidium iodide staining based flow cytometric analysis (reference value: 86.15 %); type: functional; conditions: dose 0.15 µM
MV4-11 [5] = experiment: Induction of apoptosis in human MV4-11 cells harboring FLT3-ITD mutant assessed as increase in early apoptotic cells after 72 hrs by AnnexinV-FITC/Propidium iodide staining based flow cytometric analysis; type: functional, cell-based; conditions: dose 0.03-0.15 µM
[6] = Antiproliferative activity against human derived M5b Fab type Acute myeloid leukemic cells assessed as reduction in cell viability incubated for 48 hr by CellTiter-Glo assay; type: functional, cell-based; conditions: Leukemia cell
In short: (§2)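 Primary AML peripheral blood or bone marrow mononuclear cells thawed and expanded ex vivo; blasts counted between day 10 and 13, characterised by CD123 FACS and FLT3 genotyping. Blasts treated 48 h; proliferation IC50 read by CellTiter-Glo.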

[7] = Antiproliferative activity against relapsed human derived M3 Fab type Acute myeloid leukemic cells assessed as reduction in cell viability incubated for 48 hr by CellTiter-Glo assay; type: functional, cell-based; conditions: Leukemia cell; in short: as §2
Leukemia cell = experiment: Induction of cell cycle arrest in human derived Acute myeloid leukemic cells assessed as increase in cell accumulation at G1 phase at 0.47 uM after 48 hrs by Propidium iodide staining based flow cytometric analysis
MV4-11 [8] = experiment: Induction of apoptosis in human MV4-11 cells harboring FLT3-ITD mutant assessed early apoptotic cells at 0.03 uM after 48 hrs by AnnexinV-FITC/Propidium iodide staining based flow cytometric analysis (reference value: 11.84 %); type: functional
MV4-11 [9] = experiment: Induction of apoptosis in human MV4-11 cells harboring FLT3-ITD mutant assessed increase in cleaved caspase-3/7 after 16 hrs by Caspase-Glo 3/7 assay; type: functional, cell-based
MV4-11 [10] = experiment: Induction of cell cycle arrest in human MV4-11 cells harboring FLT3-ITD mutant assessed decrease in cell accumulation at S phase after 24 hrs by Propidium iodide staining based flow cytometric analysis; type: functional; in short: as §1
MV4-11 [11] = experiment: Induction of apoptosis in human MV4-11 cells harboring FLT3-ITD mutant assessed early apoptotic cells at 0.03 uM after 72 hrs by AnnexinV-FITC/Propidium iodide staining based flow cytometric analysis (reference value: 7.34 %); type: functional
MV4-11 [12] = experiment: Induction of apoptosis in human MV4-11 cells harboring FLT3-ITD mutant assessed necrotic cells at […] after 48 hrs by AnnexinV-FITC/Propidium iodide staining based flow cytometric analysis (reference value: 0.45 %); type: functional; conditions: dose 0.15 µM
MOLM-13 [13] = experiment: Antitumor activity against human MOLM-13 cells harboring FLT-3 ITD mutant xenografted in BALB/c nude mouse assessed as tumor growth inhibition at 150 mg/kg, […] relative to control; type: functional; conditions: MOLM-13, 168 h, route po, read-out: TGI
RS4-11 [14] = experiment: Induction of cell cycle arrest in human RS4-11 cells assessed decrease in cell accumulation at S phase after 24 hrs by Propidium iodide staining based flow cytometric analysis; type: functional; in short: as §1
MV4-11 [15] = experiment: Induction of apoptosis in human MV4-11 cells harboring FLT3-ITD mutant assessed as increase in early apoptotic cells after 48 hrs by AnnexinV-FITC/Propidium iodide staining based flow cytometric analysis; type: functional, cell-based; conditions: dose 0.03-0.15 µM
[16] = Antiproliferative activity against human derived M2 Fab type Acute myeloid leukemic cells assessed as reduction in cell viability incubated for 48 hr by CellTiter-Glo assay; type: functional, cell-based; conditions: Leukemia cell; in short: as §2
MV4-11 [17] = experiment: Induction of cell cycle arrest in human MV4-11 cells harboring FLT3-ITD mutant assessed increase in cell accumulation at G1 phase after 24 hrs by Propidium iodide staining based flow cytometric analysis; type: functional; in short: as §1
MV4-11 [18] = experiment: Antitumor activity against human MV4-11 cells harboring FLT-3 ITD mutant xenografted in BALB/c nude mouse assessed as tumor growth inhibition at 50 mg/kg, po administered daily for 21 days relative to control; type: functional; conditions: MV4-11, 504 h, time 21 day, read-out: TGI
In short: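 Female BALB/c nude mice implanted s.c. in right flank with 1 × 10^7 MV4-11 cells in serum-free medium mixed 1:1 with Matrigel. Randomised on day 11 at mean 146–150 mm3 (n=10/group); oral hydrochloride salt once daily for 21 days in 0.5% methylcellulose/0.1% Tween-80. Doses are free-base equivalents; caliper twice weekly; ANOVA with Dunnett's test.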

RS4-11 [19] = experiment: Antiproliferative activity against human RS4-11 cells assessed as reduction in cell viability incubated for 48 hr by CellTiter-Glo assay; type: functional, cell-based; conditions: RS4-11, 48 h
MOLM-13 [20] = experiment: Antitumor activity against human MOLM-13 cells harboring FLT-3 ITD mutant xenografted in BALB/c nude mouse assessed as decrease in phosphorylated STAT5 at Y694 residue at 150 mg/kg, po measured after 3 hrs by Western blot analysis; type: functional, organism-based
In short: (§3)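 Mice bearing s.c. MOLM-13 xenografts given a single oral dose of 150 mg/kg. Tumours harvested at 3 h; lysates immunoblotted for phospho-FLT3, -STAT3, -STAT5, -Akt and total actin.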

MOLM-13 [21] = experiment: Antitumor activity against human MOLM-13 cells harboring FLT-3 ITD mutant xenografted in BALB/c nude mouse assessed as decrease in phosphorylated […] residue at 150 mg/kg, po measured after 3 hrs by Western blot analysis; type: functional, organism-based; in short: as §3
MV4-11 [22] = experiment: Induction of apoptosis in human MV4-11 cells harboring FLT3-ITD mutant assessed necrotic cells at […] after 72 hrs by AnnexinV-FITC/Propidium iodide staining based flow cytometric analysis (reference value: 0.53 %); type: functional; conditions: dose 0.15 µM
MV4-11 [23] = experiment: Induction of apoptosis in human MV4-11 cells harboring FLT3-ITD mutant assessed necrotic cells at 0.03 uM after 72 hrs by AnnexinV-FITC/Propidium iodide staining based flow cytometric analysis (reference value: 0.53 %); type: functional
[24] = Antiproliferative activity against relapsed human derived M5b Fab type Acute myeloid leukemic cells harboring FLT3-ITD mutant assessed as reduction in cell viability incubated for 48 hr by CellTiter-Glo assay; type: functional, cell-based; conditions: Leukemia cell; in short: as §2
MV4-11 [25] = experiment: Induction of apoptosis in human MV4-11 cells harboring FLT3-ITD mutant assessed viable cells at 0.03 uM after 72 hrs by AnnexinV-FITC/Propidium iodide staining based flow cytometric analysis (reference value: 90.5 %); type: functional
[26] = Antiproliferative activity against relapsed human derived M2 Fab type Acute myeloid leukemic cells harboring FLT3-ITD mutant assessed as reduction in cell viability incubated for 48 hr by CellTiter-Glo assay; type: functional, cell-based; conditions: Leukemia cell; in short: as §2

- EC50 (MV4-11 [9]; MV4-11, 16 h): 960 nM
- IC50 (RS4-11 [19]): 930 nM
Compound: C1=N/C2=N/c3ccc(OCCN4CCCC4)c(c3)COC/C=C/COCc3cccc(c3)C(=C1)N2 [PACRITINIB]
- Activity (MOLM-13 [1]): Dose-Dependent Effect
- Activity (MV4-11 [2]): 58.69%
- inhibition in vivo at 50 mg/kg (MOLM-13 [3]): 15%
- Activity (MV4-11 [4]): 35.61%
- Activity (MV4-11 [5]): Dose-Dependent Effect
- IC50 [6]: 240 nM
- IC50 [7]: 210 nM
- Activity (Leukemia cell): Active
- Activity (MV4-11 [8]): 24.5%
- Activity (MV4-11 [9]): Dose-Dependent Effect
- Activity (MV4-11 [10]): Dose-Dependent Effect
- Activity (MV4-11 [11]): 22.69%
- Activity (MV4-11 [12]): 4.18%
- inhibition in vivo at 150 mg/kg (MOLM-13 [13]): 83%
- Activity (RS4-11 [14]): Dose-Dependent Effect
- Activity (MV4-11 [15]): Dose-Dependent Effect
- IC50 [16]: 350 nM
- Activity (MV4-11 [17]): Dose-Dependent Effect
- inhibition in vivo at 50 mg/kg (MV4-11 [18]): 92%
- Activity (MOLM-13 [20]): Active
- Activity (MOLM-13 [21]): Active
- Activity (MV4-11 [22]): 4.06%
- Activity (MV4-11 [23]): 1.06%
- IC50 [24]: 250 nM
- Activity (MV4-11 [25]): 72.52%
- IC50 [26]: 340 nM
